GalR3 antag: GalR3 antagonists in HEK293 cells, primary screen, cell-based, fluorescence readout | hit rate 0.44% among 360,000 | inhibition, % at 3 µM | Galanin receptor type 3 (Homo sapiens), O60755 | HEK293 GalR3-CNG cAMP membrane potential fluorescence; galR3 body fused to GalR1 C-terminus;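 active = inhibition above the screen-wide average plus 3 SD, cut at about 13% in these data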;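 also: forskolin and galanin both at EC90 stimulate the cells; cAMP rise reported by CNG channel membrane potential dye signal; 0% = forskolin plus galanin with DMSO and 100% = forskolin alone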
Target sequence (O60755 1-299 limits assumed): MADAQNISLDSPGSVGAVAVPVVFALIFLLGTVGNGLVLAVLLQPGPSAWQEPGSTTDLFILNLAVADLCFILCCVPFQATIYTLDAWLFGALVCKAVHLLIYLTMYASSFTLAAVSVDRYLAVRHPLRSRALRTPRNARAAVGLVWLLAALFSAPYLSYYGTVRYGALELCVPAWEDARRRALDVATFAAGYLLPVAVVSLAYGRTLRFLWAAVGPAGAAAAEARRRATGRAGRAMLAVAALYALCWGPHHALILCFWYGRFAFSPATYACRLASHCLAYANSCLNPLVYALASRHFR
NPR1 activator: GC-A stimulated cGMP production enhancers – HEK293 GC-A cells, cGMP TR-FRET, EC30 ANP, primary screen; hit rate 0.14% among 370,000; activation, % at 10 µM; Atrial natriuretic peptide receptor 1 (Homo sapiens), P16066; 0% at EC30 ANP, 100% saturating ANP; in the data active = activation above about 40%
Arrestin-AP2 inh: inhibitors of beta-arrestin/AP2 binding, primary screen, biochemical, GPCR trafficking, flow cytometry; beta-arrestin 1 C-terminal peptide binding to AP2 beta2-adaptin appendage (human); FITC-arrestin peptide / GST-AP2 beads; AP2 beta2 appendage carries R879A mutation; inhibition, % at 10 µM; hit rate 0.31% among 340,000; AID 504490, 2011;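 active = inhibition above a set limit, near 3 SD of compounds lacking own fluorescence, cut at about 54% in these data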;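 also: plate controls were DMSO wells for no effect and 5 µM unlabelled arrestin peptide for full effect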
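System: GST-AP2 R879A glutathione beads. Medium: PBS with 0.05% Tween 20 and 0.1% BSA. Also added: FITC-arrestin peptide, 50 nM. Incubation: 12 min plus 1 h, RT. Measured by: high-throughput flow cytometry of beads, ex 488, em 535 nm. Evaluation: percent drop in bead-associated FITC signal.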
NPR2 activator: human GC-B receptor activators, primary screen, HEK293 GC-B cells, cGMP TR-FRET, EC30 CNP | activation, % at 10 µM | AID 1920062, 2024 | 0% at EC30 CNP, 100% saturating CNP | hit rate 0.11% among 370,000 | Atrial natriuretic peptide receptor 2 (Homo sapiens), P20594;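 active = activation at 10 µM reaching about 35% in either raw or pattern-adjusted values, limit read from the data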
* hit, by the source's call; · = no result shown. In the library only some 0.94% were active in any assay of this set; here they are far more common.

SMILES	GalR3 antag	NPR1 activator	Arrestin-AP2 inh	NPR2 activator
C[C@]12CCC3C(CCC4=CC(O)CC[C@@]43/C=N/O)C1(O)CCC2C1=CC(=O)OC1 (some centres undefined)	15*	6	12	-3
O=C(COc1ccc(S(=O)(=O)N2CCOCC2)cc1)N1CCN(Cc2ccc3c(c2)OCO3)CC1	-8	0	0	-2
CC12CCC3C(CCC4(O)CC(O)CCC34C=NO)C1(O)CCC2C1=COC(=O)C1 (centres undefined)	23*	-4	6	-4
CC(=O)OC1CC(OC2C(O)CC(OC3C(O)CC(OC4CCC5(C)C(CCC6C5CCC5(C)C(C7=CC(=O)OC7)C(O)CC65O)C4)OC3C)OC2C)OC(C)C1OC1OC(CO)C(O)C(O)C1O (centres undefined)	34*	-1	8	-3
CC(=O)OC1CC2(O)C3CCC4CC(O)CCC4(C)C3CCC2(C)C1C1=CC(=O)OC1 (centres undefined)	21*	2	-14	0
O=C1C2CC=CCC2C(=O)N1SC(Cl)(Cl)Cl (centres undefined)	35*	30	·	22
O=C1NC(=O)C(=Cc2ccc(-c3ccccc3[N+](=O)[O-])o2)C(=O)N1	-3	38	24	13
C=CCn1c(O)c(C(C)=Nc2cccc(C(=O)O)c2)c(=O)[nH]c1=O	-2	4	6	2
O=c1[nH]c2cc(Cl)ccc2n1C1CCN(Cc2ccc(-c3nc4ccccc4nc3-c3ccccc3)cc2)CC1	-6	-2	·	3
COc1ccc(-n2c(O)c(/C=C3\C=Nc4ccc(Br)cc43)c(=O)[nH]c2=O)c(OC)c1	-9	31	27	24
N#Cc1ccc2nc(-c3ccc(CN4CCC(n5nnc6ccccc65)CC4)cc3)c(-c3ccccc3)nc2c1	-6	1	·	15
CC(=O)[C@H]1CCC2C3CC[C@H]4C[C@@H](O)CC[C@]4(C)C3CC[C@@]21C (some centres undefined)	-3	4	16	3
CCOC(=O)c1c(C)n(COCCO)c2ccc(O)cc12	-5	0	13	6
COC(=O)C1C(c2ccc(I)cc2)CC2CCC1N2C (centres undefined)	-2	-3	·	-11
O=C1NC(=O)C(=Cc2ccc(-c3cc(Cl)ccc3[N+](=O)[O-])o2)C(=O)N1	2	50*	2	17
C[C@H]1O[C@@H](OC2CC[C@]3(C=O)[C@H]4CC[C@]5(C)[C@@H](C6=CC(=O)OC6)CC[C@]5(O)[C@@H]4CC[C@]3(O)C2)CC2OC(C)(C)OC21 (some centres undefined)	34*	1	21	4
CCOC(=O)c1c(C)n(Cc2ccc3c(c2)OCO3)c2ccc(O)cc12	-4	79*	-2	28
CCOC(=O)CC[C@@H]1CC[C@]2(CCCN(Cc3ccncc3)C2)O1	·	-2	·	0
C[C@]12CC[C@H]3[C@@H](CC[C@]4(O)C[C@@H](O)CC[C@]34C=O)[C@@]1(O)CC[C@@H]2C1=CC(=O)OC1	15*	-1	35	9
COc1ccc(-n2c(O)c(/C=C3\C=Nc4ccc(Br)cc43)c(=O)[nH]c2=O)cc1	-13	41*	-6	30
CCC(=NC(C)c1ccccc1)c1c(O)[nH]c(=O)[nH]c1=O (centres undefined)	1	4	7	6
Cc1ccc(N2C(=O)NC(=O)/C(=C/c3cnn(-c4ccc(C)cc4)c3)C2=O)cc1	-5	57*	1	10
CCOC(=O)C1(CCc2ccccc2)CCN(Cc2ccc3c(c2)OCCO3)CC1	-8	-5	4	0
CCOC(=O)c1c(C)n(Cc2ccc(F)cc2)c2ccc(O)cc12	-6	67*	-2	7
COC(=O)C1=C(c2ccc(OC(F)(F)F)cc2)C[C@@H]2CC[C@H]1N2C(=O)NCC1CC1	-8	0	20	126*
SMILES	GalR3 antag	NPR1 activator	Arrestin-AP2 inh	NPR2 activator
CCOC(=O)C1=C(C(=O)OCC)C2(c3ccccc3)c3ccccc3C1(C)N2C (centres undefined)	-6	-14	·	-14
O=C(Cn1ncc2c3ccccc3n(Cc3ccccc3F)c2c1=O)N1CCC2(CC1)OCCO2	-5	29	-5	42*
COc1cc(/C=C/c2nc3ccccc3c(=O)n2-c2cccc(O)c2)ccc1O	-5	24	32	49*
CCOC(=O)c1c(C)n(Cc2ccco2)c2ccc(O)cc12	0	50*	4	-2
CC(=O)NC(Cc1ccc(N(CCCl)CCCl)cc1)C(=O)O (centres undefined)	-3	0	28	0
C=CCCC(NC(=O)OCc1ccccc1)P(=O)(Oc1ccccc1)Oc1ccccc1 (centres undefined)	·	-6	·	-15
CC[C@]12CCN(CC3(O)CC3)[C@H](Cc3ccc(O)cc31)C2(C)C	2	3	·	1
CCOC(=O)C(NC(C)=O)C(OC(C)=O)c1cccc(N(CCCl)CCCl)c1 (centres undefined)	13*	4	19	-4
CC(C)(C)NC(=O)CN1C(=O)[C@@H](Cc2c[nH]c3ccccc23)N=C(c2ccccc2)c2ccccc21	·	-1	·	-7
O=C1NC(=O)C(=Cc2ccc(SC3CCCCC3)o2)C(=O)N1	1	55*	2	17
COC(=O)c1c(C)n(Cc2ccc3c(c2)OCO3)c2ccc(O)cc12	-1	78*	29	22
Cc1cc(=O)oc2cc(OCC(=O)N3CCN(C(C)c4ccccc4)CC3)c(Cl)cc12 (centres undefined)	3	-5	-9	-5
CC12CC[C@H]3[C@@H](CCC4(O)C[C@H](O)CCC34/C=N/NC(=O)c3ccccc3Cl)C1(O)CCC2C1=CC(=O)OC1 (some centres undefined)	3	2	4	0
C[N+]1(C)CCN(c2ccccc2)CC1	·	1	-5	2
CCOc1ccc(-c2c(C)n(-c3ccc(OCC)cc3)c3[n+]2CCCCC3)cc1	19*	-3	-1	-2
